Experimental data published in ChEMBL document CHEMBL1150418, “Discovery of potent furan piperazine sodium channel blockers for treatment of neuropathic pain” (Bioorg Med Chem, 2008).
pIC50: −log10 of the molar value.

Key:
Rattus norvegicus [1] = test: Analgesic activity in po dosed Sprague-Dawley rat by edge test; type: functional
Procedure, shortened: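 Balance test: rats placed on 0.5-cm-thick edges of a 40 × 40 × 36 cm plexiglass box, must pull up onto the edge and avoid falling; cut-off 2 min. Groups of at least six rats.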

[2] = Ratio of drug level in brain to plasma in Sprague-Dawley rat; type: ADME; settings: Sprague-Dawley, brain and plasma
[3] = Cmax in Sprague-Dawley rat at 10 mg/kg, po; type: ADME, organism-based; design: dose 10 mg/kg, route oral; settings: in vivo
Procedure, shortened: (§1)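 Rat pharmacokinetics after administration at 10 mg/kg in 10% DMSO/PEG400.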

[4] = Plasma clearance in Sprague-Dawley rat at 10 mg/kg; type: ADME, organism-based; design: dose 10 mg/kg; procedure, shortened: as §1
[5] = target: Sodium channel protein type 10 subunit alpha (Mus musculus, UniProt Q6QIY3); test: Inhibition of mouse recombinant Nav1.8 channel expressed in HEK293 cells by isotopic efflux assay; type: cell-based
[6] = target: Sodium channel protein type 10 subunit alpha (Rattus norvegicus) (UniProt Q62968); test: Blockade of Nav1.8 channel in rat dorsal root ganglion neurons assessed as inhibition of TTX-R current at 0.3 uM by whole cell patch clamp technique; type: tissue-based
Procedure, shortened: (§2)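 Whole-cell voltage clamp of TTX-resistant currents in dissociated rat DRG neurons. Pipette (mM): CsF 135, NaCl 5, CsCl 10, EGTA 5, HEPES 10, pH 7.2. Bath (mM): NaCl 22, choline Cl 110, CaCl2 1.8, MgCl2 0.8, HEPES 10, glucose 5, pH 7.4. Inactivated-state protocol with pre-pulse at V1/2 (−40 mV). Mean ± SEM of two to six determinations.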

[7] = target: Sodium channel protein type 5 subunit alpha (Homo sapiens, UniProt Q14524); test: Inhibition of human recombinant Nav1.5 channel expressed in HEK293 cells by whole cell voltage clamp technique; type: cell-based
Procedure, shortened: (§3)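 HEK293 cells stably expressing recombinant human sodium channels, grown in high-glucose DMEM, 10% FBS, 2 mM sodium pyruvate, G418. Holding pre-pulse set at midpoint of steady-state inactivation for each subtype.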

[8] = target: T1, Sodium channel protein type 10 subunit alpha (Homo sapiens, UniProt Q9Y5Y9); test: Inhibition of human recombinant Nav1.8 channel expressed in HEK293 cells by whole cell voltage clamp technique; type: cell-based
Procedure, shortened: (§4)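 HEK293 cells stably expressing recombinant human sodium channels, grown in high-glucose DMEM, 10% FBS, 2 mM sodium pyruvate, G418. Whole-cell voltage clamp; pipettes 0.8–2.5 MΩ; internal (mM) 135 CsF, 10 CsCl, 5 EGTA, 5 NaCl, 10 HEPES, pH 7.3 with CsOH. Holding pre-pulse set at midpoint of steady-state inactivation for each subtype.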

Rattus norvegicus [9] = test: Effect on locomotor activity in po dosed Sprague-Dawley rat; type: functional
Procedure, shortened: (§5)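 Open-field locomotor activity recorded with photobeam activity monitors during the light cycle; groups of at least six rats, mean ± SEM.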

[10] = Oral bioavailability in Sprague-Dawley rat at 10 mg/kg; type: ADME, organism-based; settings: in vivo; procedure, shortened: as §1
[11] = Volume of distribution at steady state in Sprague-Dawley rat at 10 mg/kg; type: ADME, organism-based; design: dose 10 mg/kg; settings: in vivo, read-out: Vdss; procedure, shortened: as §1
Rattus norvegicus [12] = test: Analgesic activity in po dosed Sprague-Dawley rat by rotarod test; type: functional
Procedure, shortened: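 Accelerating rotorod: after 30-min acclimation, rats placed on 9-cm rod ramping 0–20 rpm over 60 s; latency to fall recorded, maximum 60 s; three training sessions per rat. Groups of at least six rats; mean ± SEM.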

[13] = target: Sodium channel protein type 2 subunit alpha (Homo sapiens, UniProt Q99250); test: Inhibition of human recombinant Nav1.2 channel expressed in HEK293 cells by whole cell voltage clamp technique; type: cell-based; procedure, shortened: as §3
[14] = target: T1, Sodium channel protein type 10 subunit alpha; test: Inhibition of human recombinant Nav1.8 channel expressed in HEK293 cells at 0.3 uM by whole cell voltage clamp technique; type: cell-based; procedure, shortened: as §4
Rattus norvegicus [15] = test: Analgesic activity in po dosed Sprague-Dawley rat assessed as attenuation of mechanical allodynia in chung model of neuropathic pain; type: functional
[16] = target: Sodium channel protein type 10 subunit alpha (Rattus norvegicus, UniProt Q62968); test: Blockade of Nav1.8 channel in rat dorsal root ganglion neurons assessed as inhibition of TTX-R current by whole cell patch clamp technique; type: tissue-based; procedure, shortened: as §2
[17] = target: T2, 5-hydroxytryptamine receptor 1A (Homo sapiens) (UniProt P08908); test: Binding affinity to 5HT1A receptor at 10 uM
T2 sequence (whole entry): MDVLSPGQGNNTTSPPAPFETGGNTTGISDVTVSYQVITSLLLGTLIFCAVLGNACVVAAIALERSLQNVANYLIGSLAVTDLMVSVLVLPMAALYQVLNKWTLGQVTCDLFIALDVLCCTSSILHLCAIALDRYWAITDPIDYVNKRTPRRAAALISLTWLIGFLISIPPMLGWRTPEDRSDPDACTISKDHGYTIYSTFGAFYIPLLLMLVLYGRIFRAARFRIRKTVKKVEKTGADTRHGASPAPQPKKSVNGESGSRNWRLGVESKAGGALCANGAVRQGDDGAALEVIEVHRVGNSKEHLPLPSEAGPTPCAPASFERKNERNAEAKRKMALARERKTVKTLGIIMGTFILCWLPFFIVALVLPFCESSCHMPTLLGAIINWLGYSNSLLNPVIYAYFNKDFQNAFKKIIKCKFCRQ

[18] = target: 5-hydroxytryptamine receptor 1B (Homo sapiens) (UniProt P28222); test: Binding affinity to 5HT1B receptor at 10 uM
[19] = target: T1, Sodium channel protein type 10 subunit alpha; test: Inhibition of human recombinant Nav1.8 channel expressed in HEK293 cells at 0.1 uM by whole cell voltage clamp technique; type: cell-based; procedure, shortened: as §4
Rattus norvegicus [20] = test: Cardiovascular effect in iv dosed Sprague-Dawley rat assessed as decrease in mean arterial blood pressure; type: functional, Artery; design: scale not given: the % may be the effect or the level left
Procedure, shortened: (§6)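 Anesthetized rats: after a 30-min control period, blocker or vehicle (PEG-400) infused intravenously as five successive 30-min infusions at 1×, 3×, 10×, 30× and 100× of calculated therapeutic dose; blood sample and hematocrit taken after infusion; mean arterial pressure and heart rate monitored.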

Rattus norvegicus [21] = test: Effect on locomotor activity in Sprague-Dawley rat at 230 umol/kg; type: functional; procedure, shortened: as §5
[22] = target: Sodium channel protein type 10 subunit alpha (Rattus norvegicus) (UniProt Q62968); test: Blockade of Nav1.8 channel in rat dorsal root ganglion neurons assessed as inhibition of TTX-R current at 0.03 uM by whole cell patch clamp technique; type: tissue-based
Procedure, shortened: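 Dissociated rat DRG neurons; TTx-r currents recorded by whole-cell voltage clamp. Holding pre-pulse was set at the steady-state inactivation midpoint (V1/2 = −40 mV), giving an inactivated-state protocol. Pipette solution (mM): CsF 135, NaCl 5, CsCl 10, EGTA 5, HEPES 10, pH 7.2. Bath solution (mM): NaCl 22, choline Cl 110, CaCl2 1.8, MgCl2 0.8, HEPES 10, glucose 5, pH 7.4. Percent inhibition is the mean of 2–6 determinations ± SEM.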

Rattus norvegicus [23] = test: Cardiovascular effect in iv dosed Sprague-Dawley rat assessed as decrease in heart rate; type: functional; design: scale not given: the % may be the effect or the level left; procedure, shortened: as §6
[24] = target: T1, Sodium channel protein type 10 subunit alpha; test: Inhibition of human recombinant Nav1.8 channel expressed in HEK293 cells at 0.03 uM by whole cell voltage clamp technique; type: cell-based; procedure, shortened: as §4
[25] = target: Sodium channel protein type 10 subunit alpha (Rattus norvegicus) (UniProt Q62968); test: Blockade of Nav1.8 channel in rat dorsal root ganglion neurons assessed as inhibition of TTX-R current at 0.1 uM by whole cell patch clamp technique; type: tissue-based; procedure, shortened: as §2
[26] = target: Sodium channel protein type 10 subunit alpha (Rattus norvegicus) (UniProt Q62968); test: Blockade of Nav1.8 channel in rat dorsal root ganglion neurons assessed as inhibition of TTX-R current at 1 uM by whole cell patch clamp technique; type: tissue-based; procedure, shortened: as §2
[27] = target: T1, Sodium channel protein type 10 subunit alpha; test: Inhibition of human recombinant Nav1.8 channel expressed in HEK293 cells at 1 uM by whole cell voltage clamp technique; type: cell-based; procedure, shortened: as §4
[28] = target: Sodium channel protein type 10 subunit alpha (Rattus norvegicus) (UniProt Q62968); test: Blockade of Nav1.8 channel in rat dorsal root ganglion neurons assessed as inhibition of TTX-R current at 3 uM by whole cell patch clamp technique; type: tissue-based; procedure, shortened: as §2

Sodium channel protein type 10 subunit alpha (Rattus norvegicus), sequence (Q62968 whole entry, looked up): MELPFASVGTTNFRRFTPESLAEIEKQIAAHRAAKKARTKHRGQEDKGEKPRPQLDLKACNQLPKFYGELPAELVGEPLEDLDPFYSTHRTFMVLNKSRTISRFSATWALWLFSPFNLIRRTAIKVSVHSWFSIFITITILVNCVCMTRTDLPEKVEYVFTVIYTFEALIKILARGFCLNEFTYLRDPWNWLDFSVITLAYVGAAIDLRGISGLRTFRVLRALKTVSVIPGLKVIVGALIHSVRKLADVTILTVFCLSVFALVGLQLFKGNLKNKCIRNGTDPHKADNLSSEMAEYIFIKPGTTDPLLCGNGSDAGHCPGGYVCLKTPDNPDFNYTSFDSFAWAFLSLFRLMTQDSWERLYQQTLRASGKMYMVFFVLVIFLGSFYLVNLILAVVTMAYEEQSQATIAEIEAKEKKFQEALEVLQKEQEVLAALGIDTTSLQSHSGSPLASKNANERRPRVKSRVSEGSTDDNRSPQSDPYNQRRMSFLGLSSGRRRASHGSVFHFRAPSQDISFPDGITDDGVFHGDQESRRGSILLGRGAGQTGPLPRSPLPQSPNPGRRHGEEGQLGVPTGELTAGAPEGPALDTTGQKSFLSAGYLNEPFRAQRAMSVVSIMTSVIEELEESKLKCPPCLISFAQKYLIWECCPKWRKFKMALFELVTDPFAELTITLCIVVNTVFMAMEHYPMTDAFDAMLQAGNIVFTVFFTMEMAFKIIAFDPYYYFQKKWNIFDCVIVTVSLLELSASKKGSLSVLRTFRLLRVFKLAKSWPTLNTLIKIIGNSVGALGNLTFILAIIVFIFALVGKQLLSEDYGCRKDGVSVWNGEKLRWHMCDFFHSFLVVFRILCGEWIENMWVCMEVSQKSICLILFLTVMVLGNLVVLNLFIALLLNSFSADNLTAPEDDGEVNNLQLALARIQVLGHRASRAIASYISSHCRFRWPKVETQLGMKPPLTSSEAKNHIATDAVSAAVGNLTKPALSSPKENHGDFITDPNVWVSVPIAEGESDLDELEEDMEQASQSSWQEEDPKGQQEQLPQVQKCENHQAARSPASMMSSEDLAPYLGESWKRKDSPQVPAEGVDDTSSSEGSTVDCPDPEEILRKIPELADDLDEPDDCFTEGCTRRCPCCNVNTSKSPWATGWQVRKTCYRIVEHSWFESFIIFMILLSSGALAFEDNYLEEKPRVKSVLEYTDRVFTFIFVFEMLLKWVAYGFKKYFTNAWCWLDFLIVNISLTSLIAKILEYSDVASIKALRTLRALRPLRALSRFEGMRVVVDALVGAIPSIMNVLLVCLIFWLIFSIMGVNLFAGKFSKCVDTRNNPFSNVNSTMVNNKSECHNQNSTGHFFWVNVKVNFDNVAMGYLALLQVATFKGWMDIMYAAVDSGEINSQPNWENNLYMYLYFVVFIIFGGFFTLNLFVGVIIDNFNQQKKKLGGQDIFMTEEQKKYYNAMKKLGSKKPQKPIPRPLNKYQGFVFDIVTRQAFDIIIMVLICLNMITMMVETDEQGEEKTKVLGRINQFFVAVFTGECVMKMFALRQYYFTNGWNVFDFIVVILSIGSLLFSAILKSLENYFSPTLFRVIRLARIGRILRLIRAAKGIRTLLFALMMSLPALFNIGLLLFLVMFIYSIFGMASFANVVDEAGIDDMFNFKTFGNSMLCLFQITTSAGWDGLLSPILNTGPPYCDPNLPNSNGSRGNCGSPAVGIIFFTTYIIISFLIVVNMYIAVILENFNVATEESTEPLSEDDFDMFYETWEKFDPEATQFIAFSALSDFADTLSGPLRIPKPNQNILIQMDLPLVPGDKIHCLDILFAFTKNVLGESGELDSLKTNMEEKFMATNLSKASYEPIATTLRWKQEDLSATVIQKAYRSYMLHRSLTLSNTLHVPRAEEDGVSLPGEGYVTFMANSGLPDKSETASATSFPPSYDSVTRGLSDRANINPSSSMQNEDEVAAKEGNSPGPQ
Sodium channel protein type 10 subunit alpha (Rattus norvegicus, UniProt Q62968), sequence (Q62968 whole entry): as the sequence (Q62968 whole entry, looked up) above
Sodium channel protein type 10 subunit alpha (Mus musculus, UniProt Q6QIY3), sequence (Q6QIY3 whole entry): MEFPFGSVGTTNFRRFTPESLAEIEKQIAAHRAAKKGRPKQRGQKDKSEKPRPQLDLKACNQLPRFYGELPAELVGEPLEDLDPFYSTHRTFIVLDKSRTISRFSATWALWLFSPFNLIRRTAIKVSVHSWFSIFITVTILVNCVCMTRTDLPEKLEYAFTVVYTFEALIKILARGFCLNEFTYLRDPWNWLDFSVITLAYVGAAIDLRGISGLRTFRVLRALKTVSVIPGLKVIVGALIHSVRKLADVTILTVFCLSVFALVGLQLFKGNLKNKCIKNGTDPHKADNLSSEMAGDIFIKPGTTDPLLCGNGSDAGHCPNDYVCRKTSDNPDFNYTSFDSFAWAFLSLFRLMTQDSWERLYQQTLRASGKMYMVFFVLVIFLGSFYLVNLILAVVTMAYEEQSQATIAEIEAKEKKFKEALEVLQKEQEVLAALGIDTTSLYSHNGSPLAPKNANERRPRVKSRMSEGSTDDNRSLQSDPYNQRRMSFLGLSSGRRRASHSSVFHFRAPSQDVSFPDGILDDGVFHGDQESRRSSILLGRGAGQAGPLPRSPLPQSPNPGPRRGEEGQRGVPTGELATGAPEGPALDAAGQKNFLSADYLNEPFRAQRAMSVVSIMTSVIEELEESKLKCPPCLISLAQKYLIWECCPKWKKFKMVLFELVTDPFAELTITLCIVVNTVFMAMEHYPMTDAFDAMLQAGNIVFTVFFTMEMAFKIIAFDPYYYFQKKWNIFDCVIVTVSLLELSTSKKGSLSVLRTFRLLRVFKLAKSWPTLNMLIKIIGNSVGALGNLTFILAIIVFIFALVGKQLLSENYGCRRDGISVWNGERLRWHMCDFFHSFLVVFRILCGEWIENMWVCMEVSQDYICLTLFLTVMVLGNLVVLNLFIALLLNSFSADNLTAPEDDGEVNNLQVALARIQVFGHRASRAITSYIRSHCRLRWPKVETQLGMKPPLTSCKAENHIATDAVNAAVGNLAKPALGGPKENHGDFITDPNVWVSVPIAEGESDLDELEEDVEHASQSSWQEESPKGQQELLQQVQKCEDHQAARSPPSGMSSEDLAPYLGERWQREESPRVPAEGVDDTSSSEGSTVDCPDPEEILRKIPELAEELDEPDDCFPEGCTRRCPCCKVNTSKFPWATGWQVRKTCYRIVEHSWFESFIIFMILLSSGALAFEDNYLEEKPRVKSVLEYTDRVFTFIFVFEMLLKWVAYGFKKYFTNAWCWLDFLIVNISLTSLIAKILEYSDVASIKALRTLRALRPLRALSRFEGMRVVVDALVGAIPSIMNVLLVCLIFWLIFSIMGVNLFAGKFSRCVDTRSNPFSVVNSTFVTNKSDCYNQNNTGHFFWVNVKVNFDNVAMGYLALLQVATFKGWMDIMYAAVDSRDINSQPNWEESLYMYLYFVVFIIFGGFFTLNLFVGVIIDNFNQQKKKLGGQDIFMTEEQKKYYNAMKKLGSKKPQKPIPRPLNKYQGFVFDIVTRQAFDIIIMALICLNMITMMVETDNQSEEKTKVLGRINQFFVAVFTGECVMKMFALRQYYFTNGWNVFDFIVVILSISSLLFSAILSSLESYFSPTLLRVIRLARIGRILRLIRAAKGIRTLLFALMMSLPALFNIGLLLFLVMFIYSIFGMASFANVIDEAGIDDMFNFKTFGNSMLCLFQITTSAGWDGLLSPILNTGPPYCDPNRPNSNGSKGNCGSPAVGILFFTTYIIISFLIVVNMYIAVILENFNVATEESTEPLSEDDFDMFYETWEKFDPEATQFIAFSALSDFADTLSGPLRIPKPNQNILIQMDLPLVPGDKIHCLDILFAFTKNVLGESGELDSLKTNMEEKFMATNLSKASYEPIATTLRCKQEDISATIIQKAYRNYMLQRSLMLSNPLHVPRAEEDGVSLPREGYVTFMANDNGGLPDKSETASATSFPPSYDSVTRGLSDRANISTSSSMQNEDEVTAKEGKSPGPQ
5-hydroxytryptamine receptor 1B (Homo sapiens), sequence (P28222 whole entry): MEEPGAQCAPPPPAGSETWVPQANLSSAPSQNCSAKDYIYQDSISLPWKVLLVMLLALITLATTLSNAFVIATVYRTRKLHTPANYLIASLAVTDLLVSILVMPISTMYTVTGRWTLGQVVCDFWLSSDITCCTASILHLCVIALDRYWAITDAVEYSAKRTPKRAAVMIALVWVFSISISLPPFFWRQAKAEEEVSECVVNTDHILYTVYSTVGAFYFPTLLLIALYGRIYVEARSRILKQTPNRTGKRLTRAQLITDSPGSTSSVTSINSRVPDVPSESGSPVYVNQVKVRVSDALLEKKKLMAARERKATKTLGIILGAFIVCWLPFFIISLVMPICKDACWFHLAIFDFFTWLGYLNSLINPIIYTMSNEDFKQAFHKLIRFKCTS

In the case of `O=C(c1ccc(-c2ccc(Cl)cc2)o1)N1CCN(C2CCCCC2)CC1`, the ED50 (Rattus norvegicus [1]) was > 300 µmol/kg, the Kp [2] was 9 and the Cmax [3] was 470 ng/mL. The clearance [4] was 45 mL/min/kg, the pIC50 [5] was 6.00 and the inhibition [6] was 50%. For the same compound, the pIC50 [7] was 5.64, the pIC50 [8] was 6.52 and the ED50 (Rattus norvegicus [9]) was > 300 µmol/kg. For the same compound, the bioavailability [10] was 48%, the Vd [11] was 7.8 L/kg and the ED50 (Rattus norvegicus [12]) was > 300 µmol/kg. It also gave a pIC50 [13] of 6.46, an inhibition [14] of 58% and an ED50 (Rattus norvegicus [15]) of 37 µmol/kg. The pIC50 [16] was 6.41.

For `O=C(c1ccc(-c2ccc(Cl)cc2)o1)N1CCNCC1`, the ED50 (Rattus norvegicus [1]) was > 300 µmol/kg, the Kp [2] was 9 and the Activity [17] was 60%. The Cmax [3] was 130 ng/mL, the Activity [18] was 86% and the clearance [4] was 350 mL/min/kg. For the same compound, the pIC50 [5] was 5.54, the inhibition [6] was 41% and the pIC50 [7] was 5.34. The pIC50 [8] was 6.55, the ED50 (Rattus norvegicus [9]) was > 300 µmol/kg and the bioavailability [10] was 42%. For the same compound, the Vd [11] was 24 L/kg, the ED50 (Rattus norvegicus [12]) was > 300 µmol/kg and the pIC50 [13] was 5.96. For the same compound, the inhibition [14] was 55%, the ED50 (Rattus norvegicus [15]) was 24 µmol/kg and the pIC50 [16] was 6.37.

In the case of `O=C(c1ccc(-c2ccc(OC(F)(F)F)cc2)o1)N1CCN(C2CCCCC2)CC1`, the inhibition [19] was 42% and the inhibition [14] was 89%.

For `CC(C)(C)c1ccc(-c2ccc(C(=O)N3CCN(C4CCCCC4)CC3)o2)cc1`, the Activity (Rattus norvegicus [20]) was 11%, the ED50 (Rattus norvegicus [1]) was > 300 µmol/kg and the Kp [2] was 8. For the same compound, the Activity (Rattus norvegicus [21]) was 38%, the inhibition [22] was 20% and the Cmax [3] was 570 ng/mL. For the same compound, the clearance [4] was 127 mL/min/kg, the Activity (Rattus norvegicus [23]) was 27% and the inhibition [19] was 81%. The pIC50 [7] was 7.00, the pIC50 [8] was 7.52 and the bioavailability [10] was 7%. The inhibition [24] was 57%, the Vd [11] was 13.4 L/kg and the ED50 (Rattus norvegicus [12]) was > 300 µmol/kg. For the same compound, the inhibition [25] was 58%, the ED50 (Rattus norvegicus [15]) was 4.7 µmol/kg and the pIC50 [16] was 7.05.

In the case of `CN(C)CC(C)(C)CNC(=O)c1ccc(-c2ccc(Cl)cc2)o1`, the pIC50 [5] was 5.62 and the inhibition [6] was 65%.

Work on `O=C(c1ccc(-c2ccc(Oc3ccccc3)cc2)o1)N1CCNCC1` yielded an inhibition [19] of 39%, an inhibition [26] of 56% and an inhibition [27] of 93%.

Compound `CN1CCN(C(=O)c2ccc(-c3ccc(Cl)cc3)o2)CC1` has an inhibition [28] of 31% and a pIC50 [5] of 5.00.

In the case of `O=C(c1ccc(-c2ccc(Oc3ccccc3)cc2)o1)N1CCN(C2CCCCC2)CC1`, the inhibition [24] was 68%, the inhibition [26] was 67% and the inhibition [14] was 93%.

`O=C(c1ccc(-c2ccc(Cl)cc2Cl)o1)N1CCN(C2CCCCC2)CC1` gave an inhibition [14] of 12%.

`O=C(NCCN1CCCCC1)c1ccc(-c2ccc(Cl)cc2)o1` gave an inhibition [19] of 29%, a pIC50 [5] of 6.05 and an inhibition [6] of 59%.

`O=C(c1ccc(-c2ccc(Cl)cc2)o1)N1CCN(c2cccc(C(F)(F)F)c2)CC1` gave a pIC50 [5] of 4.85.
